A1 apoptosis 2: A1 inhibitors via caspase activation, primary screen, cell-based, luminescence, HTS, two replicates; MEF A1-2A-BIM cells, caspase-Glo luminescence, 3 h; percent of clofoctol response, DMSO zero; caspase activation, % (no concentration beside the values); 24,000 tested, under 10 active; in the data active = caspase activation above about 5.9%
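Material: mouse embryonic fibroblasts co-expressing A1 and BIM (A1-2A-BIM), primed for A1 dependence / Quantity: 2500 cells/well / Buffer or medium: RPMI-1640 growth medium with 10% FBS / Doses: 50 nL compound per well, pinned / Schedule: 3 h compound exposure at 37 °C / Signal: Caspase-Glo luminescence (DEVD substrate) / Measure: Caspase-3/7 activation, seen as rise in luminescence signal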
* hit, by the source's call. The entries come from a sample that favours hits as a whole.

SMILES	A1 apoptosis 2
C[C@@H]1CN([C@H](C)CO)C(=O)Cc2cc(NS(=O)(=O)c3ccc(Cl)cc3)ccc2O[C@@H]1CN(C)C(=O)NC1CCCCC1	-1
COc1cccc(NC(=O)N(C)C[C@@H]2OCc3cn(nn3)CCCC(=O)N([C@@H](C)CO)C[C@@H]2C)c1	1
Cc1cc(C(=O)Nc2cccc3c2O[C@@H](CN(C)CC2CC2)[C@@H](C)CN([C@H](C)CO)C3=O)n(C)n1	-1
C[C@H]1CCCCO[C@@H](CN(C)C(=O)CCCN(C)C)[C@@H](C)CN([C@@H](C)CO)C(=O)c2cc(NC(=O)c3ccncc3)ccc2O1	1
Clc1nc(NC2CCN(Cc3ccccc3)CC2)c2cc(Br)ccc2n1	0
C[C@H](CO)N1C[C@H](C)[C@@H](CN(C)C(=O)Nc2ccc(C(F)(F)F)cc2)OCCCC[C@H](C)Oc2ccc(NC(=O)Nc3ccc(F)cc3)cc2C1=O	-1
C[C@@H]1CCCCO[C@H](CN(C)C)[C@H](C)CN([C@H](C)CO)C(=O)c2cc(NC(=O)NC3CCCCC3)ccc2O1	1
Cc1ccc(/C=N/NC(=O)c2ccc(C(=O)NO)cc2)o1	2
COc1ccc(NC(=O)N(C)C[C@H]2OCCCC[C@H](C)Oc3ccc(NC(=O)CCC(F)(F)F)cc3C(=O)N([C@@H](C)CO)C[C@@H]2C)cc1	0
O=C(NO)c1cccc(C(=O)N/N=C/c2ccc(O)c(O)c2O)c1	-1
C[C@@H]1CN([C@H](C)CO)C(=O)c2cccc(NC(=O)Nc3ccc(F)cc3)c2O[C@H]1CN(C)C(=O)Nc1ccccc1	0
COc1ccc(S(=O)(=O)N(C)C[C@H]2Oc3ccc(NC(=O)Nc4cccc5ccccc45)cc3CC(=O)N([C@H](C)CO)C[C@@H]2C)cc1	2
COc1ccc([Si](C)(C)[C@@H]2[C@@H](CCO)O[C@]3(C(=O)N(C)c4ccccc43)[C@H]2C)cc1	2
COC(=O)CCCCCCC(=O)N/N=C/CCC1CCCCC1	1
C[C@@H]1CN([C@H](C)CO)C(=O)Cc2cc(NC(=O)Nc3ccc(C(F)(F)F)cc3)ccc2O[C@@H]1CN(C)Cc1ccc(C(F)(F)F)cc1	1
COc1ccc(NC(=O)Nc2ccc3c(c2)C(=O)N([C@@H](C)CO)C[C@@H](C)[C@@H](CN(C)C(=O)C2CCCCC2)OCCCC[C@@H](C)O3)cc1	-1
Cc1ccc(S(=O)(=O)Nc2ccc3c(c2)C(=O)N([C@@H](C)CO)C[C@H](C)[C@@H](CN(C)S(=O)(=O)c2ccc(Cl)cc2)O3)cc1	0
C[C@@H]1CN([C@H](C)CO)C(=O)c2cc(NC(=O)NC3CCCCC3)ccc2O[C@@H](C)CCCCO[C@@H]1CN(C)S(=O)(=O)c1ccccc1	1
C[C@H](CO)N1C[C@H](C)[C@@H](CN(C)Cc2ccc3c(c2)OCO3)Oc2c(NS(=O)(=O)c3ccc(Cl)cc3)cccc2C1=O	-1
C[C@@H]1CN([C@@H](C)CO)C(=O)Cc2cc(NS(=O)(=O)c3ccc(Cl)cc3)ccc2O[C@H]1CN(C)Cc1ccc(C(=O)O)cc1	0
C[C@H](CO)N1C[C@H](C)[C@H](CN(C)C(=O)NC2CCCCC2)Oc2ccc(NC(=O)Cc3ccccc3)cc2CC1=O	1
C[C@@H]1CN([C@H](C)CO)C(=O)Cc2cc(NC(=O)Nc3ccc(C(F)(F)F)cc3)ccc2O[C@H]1CN(C)Cc1ccc(C(F)(F)F)cc1	0
O=C(CCCCCC(=O)N/N=C/c1ccc(Br)cc1)NO	0
COc1ccc(NC(=O)Nc2ccc3c(c2)C(=O)N([C@@H](C)CO)C[C@H](C)[C@H](CN(C)CC2CCCCC2)OCCCC[C@H](C)O3)cc1	0
C[C@H](CO)N1C[C@H](C)[C@H](CN(C)Cc2ccccc2)Oc2ccc(NS(=O)(=O)c3cccs3)cc2C1=O	-2
SMILES	A1 apoptosis 2
COc1cc(Br)cc(/C=N/NC(=O)CCCCCCC(=O)O)c1O	0
CC(C)NC(=O)Nc1ccc2c(c1)C(=O)N([C@H](C)CO)C[C@@H](C)[C@H](CN(C)Cc1ccc(Cl)c(Cl)c1)OCCCC[C@@H](C)O2	1
C[C@@H]1CN([C@@H](C)CO)C(=O)Cc2cc(NS(=O)(=O)c3ccc(Cl)cc3)ccc2O[C@@H]1CN(C)C(=O)Nc1cccc2ccccc12	0
CC(C)(C)OC(=O)NC1(/C=N/NC(=O)CCCCCCC(=O)O)CCCC1	0
Cc1ccc(S(=O)(=O)N(C)C[C@H]2Oc3ccc(NC(=O)NC4CCCCC4)cc3C(=O)N([C@H](C)CO)C[C@@H]2C)cc1	-1
COc1ccc(NC(=O)N(C)C[C@H]2Oc3ccc(NC(=O)Cc4cn(C)c5ccccc45)cc3CC(=O)N([C@H](C)CO)C[C@@H]2C)cc1	-2
C[C@H](CO)N1C[C@H](C)[C@H](CN(C)C(=O)Nc2ccc(C(F)(F)F)cc2)Oc2c(NC(=O)Nc3ccc4c(c3)OCO4)cccc2C1=O	-1
C[C@H](CO)N1C[C@H](C)[C@H](CN(C)S(=O)(=O)c2ccc(Oc3ccccc3)cc2)OCc2cnnn2CCCC1=O	0
C[C@@H]1CCCCO[C@H](CN(C)S(=O)(=O)c2cn(C)cn2)[C@@H](C)CN([C@H](C)CO)C(=O)c2cc(NC(=O)C3CCCCC3)ccc2O1	0
CC(C)NC(=O)Nc1ccc2c(c1)C(=O)N([C@H](C)CO)C[C@@H](C)[C@@H](CN(C)C(=O)Nc1ccc(F)cc1)O2	-1
C[C@@H]1CN([C@@H](C)CO)C(=O)c2cc(NS(C)(=O)=O)ccc2O[C@H]1CN(C)S(=O)(=O)c1cccs1	-1
CC(C)NC(=O)Nc1ccc2c(c1)C(=O)N([C@H](C)CO)C[C@@H](C)[C@H](CN(C)CC1CC1)OCCCC[C@@H](C)O2	1
C[C@H](CO)N1C[C@H](C)[C@H](CN(C)CC2CCCCC2)OCCCC[C@H](C)Oc2ccc(NC(=O)Nc3ccccc3)cc2C1=O	0
C[C@H]1CN([C@@H](C)CO)C(=O)CCCn2cc(nn2)CO[C@H]1CN(C)C(=O)Nc1cccc2ccccc12	-1
CC(C)NC(=O)Nc1ccc2c(c1)C(=O)N([C@H](C)CO)C[C@H](C)[C@@H](CN(C)C(=O)c1ccncc1)OCCCC[C@H](C)O2	0
O=C(C1=C[C@@H](c2csc3ccccc23)C[C@@H](OCCCCO)O1)N1CCCCCCC1	0
C[C@@H]1CN([C@@H](C)CO)C(=O)c2cc(NC(=O)Cn3cnnn3)ccc2O[C@H]1CN(C)C(=O)Nc1ccccc1	1
Cc1ccc(S(=O)(=O)Nc2ccc3c(c2)C(=O)N([C@@H](C)CO)C[C@H](C)[C@H](CN(C)C(=O)Nc2ccc(F)cc2)O3)cc1	-1
OC(CSc1nc(-c2ccccc2)c(-c2ccccc2)o1)CC(O)c1ccccc1 (centres undefined)	0
COc1ccc([Si](C)(C)[C@@H]2[C@@H](CCO)O[C@]3(C(=O)N(C)c4c(Br)cc(C)cc43)[C@H]2C)cc1	44*
CCOc1cc(/C=N/NC(=O)CCCCCCC(=O)NO)ccc1O	0
C[C@H](CO)N1C[C@H](C)[C@@H](CN(C)C(=O)Nc2ccc3c(c2)OCO3)Oc2ccc(NS(=O)(=O)c3cccs3)cc2CC1=O	0
COc1ccc([Si](C)(C)[C@@H]2[C@@H](CCO)O[C@]3(C(=O)N(c4ccccc4)c4ccccc43)[C@H]2C)cc1	0
C[C@H](CO)N1C[C@H](C)[C@H](CN(C)Cc2ccc(C(F)(F)F)cc2)Oc2ccc(NC(=O)Nc3ccc(C(F)(F)F)cc3)cc2CC1=O	6.6*
